This note sets out measurements from ChEMBL document CHEMBL2046333, “Antiprotozoal and antimicrobial compounds from the plant pathogen Septoria pistaciarum” (J Nat Prod, 2012).

Data set [1] in a line: Cytotoxicity against pig LLC-PK11 cells assessed as viable cells by neutral red dye method. Format: cell-based. Conditions: Sus scrofa.
The subject of another data set is Leishmania donovani. Briefly: Antileishmanial activity against Leishmania donovani promastigotes. Format: functional, organism-based. An outline of the steps: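 Compounds were tested in vitro on cultured L. donovani promastigotes, with pentamidine and amphotericin B as standard controls. IC50 and IC90 (50% and 90% growth inhibition) were computed from growth-inhibition curves.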

Data set [2] deals with Lactuca sativa. Briefly: Phytotoxic activity against Lactuca sativa cv. L. at 1.73 mM. Format: functional, organism-based. An outline of the steps: (§1)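 Compound (1 mg) dissolved in 100 μL acetone; 20 μL spotted on filter paper, air-dried 30 min. Paper placed in well, 200 μL water added. Bentgrass (Agrostis stolonifera) or lettuce (Lactuca sativa cv. L., Iceberg) seeds used. Solvent controls treated identically. Growth scored visually from 0 (no effect) to 5 (no growth).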

In the next data set the test system is SK-OV-3. Briefly: Cytotoxicity against human SKOV3 cells assessed as viable cells by neutral red dye method. Format: functional, cell-based.
In the next data set the test system is Vero. Briefly: Cytotoxicity against african green monkey Vero cells. Format: cell-based, Chlorocebus sabaeus. Conditions: for pIC50: Chlorocebus sabaeus, Vero, read-out: IC50; for IC50: vero. An outline of the steps:
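Mammalian cells (Vero, LLC-PK11, SK-MEL, KB, BT-549, SK-OV-3) exposed to compound; viable cells counted by Neutral Red dye uptake; IC50 taken from dose-response curves.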

Data set [3] has as its system Plasmodium falciparum. Briefly: Antimalarial activity against chloroquine-resistant Plasmodium falciparum W2 infected in RBC assessed as parasite LDH activity after 72 hrs. The format is functional, organism-based. Conditions: W2, 72 h.
Data set [4] is described as follows: Selectivity index, ratio of IC50 for african green monkey Vero cells to IC50 for chloroquine-resistant Plasmodium falciparum W2. Format: toxicity, cell-based. Conditions: read-out: Ratio IC50. In short, it runs like this:
(§2)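 Selectivity index is the IC50 for Vero-cell cytotoxicity (Neutral Red viability) divided by the IC50 against P. falciparum D6 or W2 (from dose-response curves).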

For another data set, the system named is SK-MEL. Briefly: Cytotoxicity against human SK-MEL cells assessed as viable cells by neutral red dye method. Format: functional, cell-based.
The nature of data set [5]: Selectivity index, ratio of IC50 for african green monkey Vero cells to IC50 for chloroquine-sensitive Plasmodium falciparum D6. Format: toxicity, cell-based. Conditions: read-out: Ratio IC50. In short, it runs like this:
as §2

Data set [6] has as its system Agrostis stolonifera. Briefly: Phytotoxic activity against Agrostis stolonifera at 1.73 mM. The format is functional, organism-based. In short, it runs like this: as §1
For data set [7], the system named is Plasmodium falciparum. Briefly: Antimalarial activity against chloroquine-sensitive Plasmodium falciparum D6 infected in RBC assessed as parasite LDH activity after 72 hrs. The format is functional, organism-based. Conditions: D6, 72 h.
Another data set concerns BT-549. Briefly: Cytotoxicity against human BT549 cells assessed as viable cells by neutral red dye method. The format is functional, cell-based.
A further data set concerns KB. Briefly: Cytotoxicity against human KB cells assessed as viable cells by neutral red dye method. Format: functional, cell-based.
Data set [8] concerns Staphylococcus aureus. Briefly: Antimicrobial activity against methicillin-sensitive Staphylococcus aureus ATCC 29213 by CLSI M7-A5 method. The format is functional.
For data set [9], the system named is Staphylococcus aureus. Briefly: Antimicrobial activity against methicillin-resistant Staphylococcus aureus ATCC 33591 by CLSI M7-A5 method. Format: functional.
Data set [10] deals with Lactuca sativa. Briefly: Phytotoxic activity against Lactuca sativa cv. L. at 1.87 mM. The format is functional, organism-based. An outline of the steps: (§3)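 Seeds were bentgrass (Agrostis stolonifera) and lettuce (cv. Iceberg), in multiwell plates. Compound was dissolved at 1 mg per 100 μL acetone, and a 20 μL aliquot was dried onto filter paper for 30 min under airflow. Water was then added. Acetone solvent controls were handled identically. Growth was scored visually from 0 (no effect) to 5 (no growth).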

In data set [11] the test system is Agrostis stolonifera. Briefly: Phytotoxic activity against Agrostis stolonifera at 1.87 mM. Format: functional, organism-based. An outline of the steps: as §3
Data set [12] has as its system Lactuca sativa. Briefly: Phytotoxic activity against Lactuca sativa cv. L. at 1.62 mM. Format: functional, organism-based. An outline of the steps: as §1
For data set [13], the system named is Agrostis stolonifera. Briefly: Phytotoxic activity against Agrostis stolonifera at 1.62 mM. The format is functional, organism-based. An outline of the steps:
as §1

The next data set has as its system Nakaseomyces glabratus. Briefly: Antifungal activity against Candida glabrata ATCC 90030 by broth dilution method. The format is functional, organism-based. An outline of the steps:
(§4)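 Broth dilution run as a modified CLSI susceptibility method. Amphotericin B was included as the antifungal drug control in each assay.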

Another data set concerns Candida albicans. Briefly: Antifungal activity against Candida albicans ATCC 90028 by broth dilution method. The format is functional, organism-based. An outline of the steps: as §4
Another data set has as its system Pichia kudriavzevii. Briefly: Antifungal activity against Candida krusei ATCC 6258 by broth dilution method. Format: functional, organism-based. An outline of the steps:
as §4

Another data set concerns Cryptococcus neoformans. Briefly: Antifungal activity against Cryptococcus neoformans ATCC 90113 by broth dilution method. The format is functional, organism-based. In short, it runs like this: as §4
Another data set concerns Aspergillus fumigatus. Briefly: Antifungal activity against Aspergillus fumigatus ATCC 90906 by broth dilution method. Format: functional, organism-based. In short, it runs like this:
as §4

pIC50: −log10 of the molar value. In brackets after ≈: the same amount, converted by molar mass. Activity calls are given as the source filed them. The rule behind the calls is not given here. A value given as a limit tells only on which side of the number the result lay.

As for `COc1c(C[C@@H](C)OC(C)=O)c2c3c(C[C@@H](C)O)c(OC)c(=O)c4c(O)cc5c(c6c(cc(O)c(c1=O)c62)OCO5)c43`, the pIC50 in data set [1] is 5.00; in the data set with Leishmania donovani, 5.77; in the data set on SK-OV-3, 5.40; with Vero, 5.28; with Plasmodium falciparum [3], 5.51; with SK-MEL it was 5.42. The pIC50 with Plasmodium falciparum [7] was 5.56; in the data set on BT-549, 5.07; in the data set with KB, 5.07. The outcome in the data set on Lactuca sativa [2] and in the data set with Agrostis stolonifera [6] was Active. For the same compound, the selectivity ratio was 1.7 in data set [4] and 1.9 in data set [5].
Regarding `C[C@@H]1[C@H](O)[C@@H](C)/C=C/C=C/C=C/C=C/C=C/C=C/C=C/[C@H](O[C@@H]2O[C@H](C)[C@@H](O)[C@H](N)[C@@H]2O)C[C@@H]2O[C@](O)(C[C@@H](O)C[C@@H](O)[C@H](O)CC[C@@H](O)C[C@@H](O)CC(=O)O[C@H]1C)C[C@H](O)[C@H]2C(=O)O` [AMPHOTERICIN B], in the data set on Leishmania donovani, the pIC50 was 6.74 and the IC90 stood at 380 nM.
Take `CC[C@@H](C)[C@H]1O[C@@H](c2c(OC)c(-c3ccccc3)c[n+]([O-])c2OC)[C@H](C)C[C@@H]1C`: the IC50 result in the data set with Vero is listed as “Non-toxic”. The pIC50 in the data set on Plasmodium falciparum [3] is 5.19; with Plasmodium falciparum [7] it was 5.17. Moreover, the selectivity ratio is more than 1.2 in [4] and more than 1.1 in data set [5].
Regarding `C[C@@H]1CC[C@H]2[C@@H](C)C(=O)O[C@@H]3O[C@@]4(C)CC[C@@H]1[C@]32OO4` [ARTEMISININ], the IC50 entry with Vero was “Non-toxic”. In addition, the pIC50 in the data set on Plasmodium falciparum [7] was 7.70.
Turning to `CCN(CC)CCCC(C)Nc1ccnc2cc(Cl)ccc12` (configuration not stated) [CHLOROQUINE], in the data set with Vero, the IC50 entry was “Non-toxic”.
In the case of `COc1c(C[C@@H](C)O)c2c3c(C[C@@H](C)O)c(OC)c(=O)c4c(O)cc5c(c6c(cc(O)c(c1=O)c62)OCO5)c43`, the pIC50 was 5.41 in [1]; 5.94 with Leishmania donovani; 5.43 with SK-OV-3; 5.28 in the data set with Vero; 5.79 in the data set on Plasmodium falciparum [3]; 5.44 with SK-MEL. Besides, the pIC50 in the data set with Plasmodium falciparum [7] is 5.97; with BT-549, 4.97; with KB, 5.15. The same compound gave an IC90 in the data set on Leishmania donovani of 2810 nM. In addition, the MIC is 4.7 µM (≈ 2.51 µg/mL) in the data set with Staphylococcus aureus [8] and 9.4 µM (≈ 5.02 µg/mL) in the data set on Staphylococcus aureus [9]. Also, the selectivity ratio in data set [4] came to 3.2; in data set [5] it was 4.8. The outcome in the data set with Lactuca sativa [10] and in the data set on Agrostis stolonifera [11] was Active.
Consider `COc1c(C[C@@H](C)OC(C)=O)c2c3c(C[C@@H](C)OC(C)=O)c(OC)c(=O)c4c(O)cc5c(c6c(cc(O)c(c1=O)c62)OCO5)c43`, for which the pIC50 in [1] is 5.03; in the data set with Leishmania donovani, 5.51; with SK-OV-3, 5.32; in the data set with Vero, 5.34; in the data set on Plasmodium falciparum [3] it was 5.71; in the data set on SK-MEL, 5.31. The values for the pIC50 with Plasmodium falciparum [7], in the data set on BT-549 and with KB were 5.56, 5.06 and 5.06, respectively. In the data set on Leishmania donovani, this compound yielded an IC90 of 9700 nM. The outcome in the data set with Lactuca sativa [12] and in the data set on Agrostis stolonifera [13] was Active. Moreover, the values for the selectivity ratio in data set [4] and in [5] were 2.3 and 1.6, respectively.
In the data set on Leishmania donovani, `CC[C@@H](C)[C@H]1O[C@@H](c2c(O)c(-c3ccccc3)cn(O)c2=O)[C@H](C)C[C@@H]1C` [SEPTORIAMYCIN A] gave a pIC50 of 6.96. In the data set on Leishmania donovani, this compound came in with an IC90 of 290 nM. Further, the result with Nakaseomyces glabratus, with Candida albicans, in the data set on Pichia kudriavzevii, in the data set on Cryptococcus neoformans and in the data set on Aspergillus fumigatus was Active.
In the data set with Leishmania donovani, `N=C(N)c1ccc(OCCCCCOc2ccc(C(=N)N)cc2)cc1` [PENTAMIDINE] had a pIC50 of 5.54 and an IC90 of 5580 nM.
